In ChEMBL document CHEMBL1148770, “Conformation-activity relationship of neuropeptide S and some structural mutants: helicity affects their interaction with the receptor” (J Med Chem, 2007):
Square brackets hold non-standard residues; d marks the D form. Peptide text beside a SMILES is read from it. Aib = CC(C)(N)C(=O)O

What was measured:
Assay type in all cases: functional, cell-based
[1] = biological target: T1, Neuropeptide S receptor (Mus musculus) (UniProt Q8BZP8); assay: Agonist activity at mouse recombinant NPSR expressed in HEK293 cells assessed as calcium mobilization relative to baseline
T1 sequence (whole entry): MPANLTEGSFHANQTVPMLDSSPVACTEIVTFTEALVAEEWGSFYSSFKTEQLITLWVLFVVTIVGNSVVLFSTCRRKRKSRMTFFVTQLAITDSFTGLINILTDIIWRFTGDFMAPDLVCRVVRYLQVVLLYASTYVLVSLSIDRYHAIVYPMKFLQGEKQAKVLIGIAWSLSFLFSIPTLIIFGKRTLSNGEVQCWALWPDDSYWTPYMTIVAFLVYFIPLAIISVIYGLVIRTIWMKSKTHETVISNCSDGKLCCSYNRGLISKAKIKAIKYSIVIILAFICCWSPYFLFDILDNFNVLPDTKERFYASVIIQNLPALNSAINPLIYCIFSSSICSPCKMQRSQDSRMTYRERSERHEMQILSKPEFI
In short: (§1)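 HEK293 cells stably expressing mouse NPSR, grown in DMEM/10% FBS/2 mM glutamine/hygromycin at 37 °C, 5% CO2. Seeded 50,000 cells/well on poly-D-lysine; next day loaded 30 min at 37 °C with 3 µM Fluo-4 AM, 2.5 mM probenecid, 0.01% pluronic acid. Read in HBSS/20 mM HEPES/probenecid/Brilliant Black at ≈22 °C on FlexStation; peak fluorescence change as % baseline; logistic fit; ≥4 experiments in duplicate.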

Neuropeptide S receptor [2] = biological target: T2, Neuropeptide S receptor (Mus musculus, UniProt Q8BZP8); assay: Agonist activity at mouse recombinant NPSR expressed in HEK293 cells assessed as calcium mobilization; in short: as §1
T2 sequence (Q8BZP8 whole entry): T1 sequence (whole entry)

Neuropeptide S receptor [3] = biological target: T2, Neuropeptide S receptor; assay: Antagonist activity at mouse NPSR expressed in HEK293 cells assessed as inhibition of 10 nM hNPS-induced calcium mobilization
In short: (§2)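 Mouse NPSR stably expressed in HEK293 cells, grown with hygromycin, then plated at 50 000 cells/well. Next day, cells were loaded for 30 min at 37 °C with 3 µM Fluo-4 AM, 2.5 mM probenecid and 0.01% pluronic acid. The assay buffer was HBSS with 20 mM HEPES, probenecid and 500 µM Brilliant Black. Fluorescence was read at about 22 °C. pIC50 came from a logistic fit of peak fluorescence (% of baseline). At least four experiments, each in duplicate.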

Neuropeptide S receptor [4] = biological target: T2, Neuropeptide S receptor; assay: Antagonist activity at mouse NPSR expressed in HEK293 cells assessed as inhibition of 100 nM hNPS-induced calcium mobilization; in short: as §2

| Emax [1] [%] | EC50 (Neuropeptide S receptor [2]) [nM] | IC50 (Neuropeptide S receptor [3]) [nM] | IC50 (Neuropeptide S receptor [4]) [nM] | Compound |
| --- | --- | --- | --- | --- |
| 65 | 191 | 537 | 1620 | CSCC[C@H](NC(=O)CNC(=O)[C@@H](NC(=O)CNC(=O)[C@@H](NC(=O)C(C)(C)NC(=O)[C@H](CC(N)=O)NC(=O)[C@H](CCCNC(=N)N)NC(=O)[C@H](Cc1ccccc1)NC(=O)[C@@H](N)CO)C(C)C)[C@@H](C)O)C(=O)N[C@@H](CCCCN)C(=O)N[C@@H](CCCCN)C(=O)N[C@H](C(=O)N[C@@H](CO)C(=O)N[C@@H](Cc1ccccc1)C(=O)N[C@@H](CCC(N)=O)C(=O)N[C@@H](CCCNC(=N)N)C(=O)N[C@@H](C)C(=O)N[C@@H](CCCCN)C(=O)N[C@@H](CO)C(=O)O)[C@@H](C)O (H-SFRN[Aib]VGTGMKKTSFQRAKS-OH) |
| 172 | 21.4 | – | – | CSCC[C@H](NC(=O)[C@@H](C)NC(=O)[C@@H](NC(=O)CNC(=O)[C@@H](NC(=O)CNC(=O)[C@H](CC(N)=O)NC(=O)[C@H](CCCNC(=N)N)NC(=O)[C@H](Cc1ccccc1)NC(=O)[C@@H](N)CO)C(C)C)[C@@H](C)O)C(=O)N[C@@H](CCCCN)C(=O)N[C@@H](CCCCN)C(=O)N[C@H](C(=O)N[C@@H](CO)C(=O)N[C@@H](Cc1ccccc1)C(=O)N[C@@H](CCC(N)=O)C(=O)N[C@@H](CCCNC(=N)N)C(=O)N[C@@H](C)C(=O)N[C@@H](CCCCN)C(=O)N[C@@H](CO)C(=O)O)[C@@H](C)O |
